ChEMBL document CHEMBL2321662, “Azepines and piperidines with dual norepinephrine dopamine uptake inhibition and antidepressant activity” (ACS Med Chem Lett, 2013)
The source made the active and inactive calls. The calls are words filed in the database; no cut-off is given here.

What was measured:
[1] = biological target: Sodium-dependent serotonin transporter (Homo sapiens, UniProt P31645); test: Inhibition of human recombinant SERT expressed in HEK cells; assay type: cell-based, HEK293
How it was run: (§1)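 HEK cells overexpressing human recombinant transporter; uptake inhibition read as block of a fluorescent substrate with a neurotransmitter uptake kit. Values averaged from at least n = 3, up to 2-fold variability.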

[2] = Intrinsic clearance in human liver microsomes; assay type: ADME, Microsome; conditions: read-out: CLH
How it was run: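 Human liver microsomes; intrinsic clearance reported in μL/min/mg.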

[3] = biological target: Sodium-dependent dopamine transporter (Homo sapiens, UniProt Q01959); test: Inhibition of human recombinant DAT expressed in HEK cells; assay type: cell-based, HEK293
Cytochrome P450 2D6 = Cytochrome P450 2D6 (Homo sapiens, UniProt P10635); test: Inhibition of CYP2D6 (unknown origin); assay type: ADME
[4] = biological target: Sodium-dependent noradrenaline transporter (Homo sapiens, UniProt P23975); test: Inhibition of human recombinant NET expressed in HEK cells; assay type: cell-based, HEK293; how it was run: as §1
Plasma = test: Fraction unbound in Long Evans rat plasma; assay type: ADME, cell-free
[5] = Ratio of drug level in whole brain to plasma in Long Evans rat; assay type: ADME, cell-free; conditions: whole brain and plasma, read-out: BPR
Rattus norvegicus [6] = test: Antidepressant activity in Sprague-Dawley rat assessed as reduction of immobility time at 1 to 30 mg/kg, sc measured for 5 mins by forced swimming test; assay type: functional, organism-based
How it was run: (§2)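 Sprague–Dawley rats dosed sc, then scored for immobility time in the forced-swim test. The positive control was desipramine at 15 mg/kg ip. Data are group means ± SEM, compared with vehicle by one-way ANOVA.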

Rattus norvegicus [7] = test: In vivo DAT occupancy in sc dosed Long Evans rat striatum using [3H]-PE2I administered 30 mins before [3H]-PE2I 35428 challenge measured after 60 mins; assay type: functional
How it was run: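 Test compound given sc to rats; 30 min later [3H]PE2I given sc as DAT radioligand, quantified in striatum. […] Mean reported, 95% CI typically ± half the mean.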

Rattus norvegicus [8] = test: Antidepressant activity in sc dosed Sprague-Dawley rat assessed as increase of locomotor activity and stereotypic behavior; assay type: functional, organism-based
How it was run: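 Rats were dosed sc. Spontaneous locomotion was scored over the last 15 min of the session: distance traveled from beam breaks, and stereotypy from repeated breaks of the same beam. Data are group means ± SEM, compared with vehicle by one-way ANOVA.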

Rattus norvegicus [9] = test: In vivo NET occupancy in sc dosed Long Evans rat thalamus [3H]-MeNER administered 30 mins before [3H]-MeNER challenge measured after 90 mins; assay type: functional
How it was run: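 Rats received test compound, then 30 min later sc [3H]MeNER as the NET radioligand, counted in thalamus. […] Mean reported; 95% CI typically ± half the mean.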

Rattus norvegicus [10] = test: Antidepressant activity in Sprague-Dawley rat assessed as reduction of immobility time at 0.3 mg/kg, sc measured for 5 mins by forced swimming test; assay type: functional, organism-based; set-up: dose 0.3 mg/kg; how it was run: as §2
[11] = biological target: Voltage-gated inwardly rectifying potassium channel KCNH2 (Homo sapiens, UniProt Q12809); test: Inhibition of human ERG expressed in CHO-K1 cells by electrophysiological assay; assay type: cell-based
Rattus norvegicus [12] = test: In vivo DAT occupancy in sc dosed Long Evans rat striatum assessed as unbound plasma levels equaling 50% occupancy using [3H]WIN 35428 administered 30 mins before [3H]WIN 35428 challenge measured after 60 mins; assay type: functional, organism-based
Rattus norvegicus [13] = test: Antidepressant activity in Sprague-Dawley rat assessed as reduction of immobility time at 1 mg/kg, sc measured for 5 mins by forced swimming test; assay type: functional, organism-based; set-up: dose 1 mg/kg
How it was run: (§3)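 Rats (Sprague–Dawley) given test compound sc, then scored in forced-swim test for immobility time. Vehicle group comparison; desipramine control dosed 15 mg/kg ip. Data as group means ± SEM; significance vs vehicle by one-way ANOVA.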

Rattus norvegicus [14] = test: In vivo NET occupancy in sc dosed Long Evans rat thalamus assessed as unbound plasma levels equaling 50% occupancy using [3H]-MeNER administered 30 mins before [3H]-MeNER challenge measured after 90 mins; assay type: functional, organism-based
Rattus norvegicus [15] = test: Antidepressant activity in Sprague-Dawley rat assessed as reduction of immobility time at 3 to 10 mg/kg, sc measured for 5 mins by forced swimming test; assay type: functional, organism-based; how it was run: as §3
[16] = Metabolic stability of the compound assessed as GSH adduct formation; assay type: ADME
Rattus norvegicus [17] = test: Antidepressant activity in Sprague-Dawley rat assessed as reduction of immobility time at 2.4 to 7.3 mg/kg, sc measured for 5 mins by forced swimming test; assay type: functional, organism-based; how it was run: as §2
Rattus norvegicus [18] = test: Antidepressant activity in Sprague-Dawley rat assessed as reduction of immobility time at 0.7 mg/kg, sc measured for 5 mins by forced swimming test; assay type: functional, organism-based; set-up: dose 0.7 mg/kg; how it was run: as §2
Rattus norvegicus [19] = species: Rattus norvegicus; test: animal or person; assay type: functional, organism-based; conditions: Long Evans, Striatum
Rattus norvegicus [20] = test: In vivo DAT occupancy in sc dosed Long Evans rat striatum using [3H]PE2I administered 30 mins before [3H]PE2I challenge measured after 60 mins

Sodium-dependent serotonin transporter, sequence (P31645 whole entry): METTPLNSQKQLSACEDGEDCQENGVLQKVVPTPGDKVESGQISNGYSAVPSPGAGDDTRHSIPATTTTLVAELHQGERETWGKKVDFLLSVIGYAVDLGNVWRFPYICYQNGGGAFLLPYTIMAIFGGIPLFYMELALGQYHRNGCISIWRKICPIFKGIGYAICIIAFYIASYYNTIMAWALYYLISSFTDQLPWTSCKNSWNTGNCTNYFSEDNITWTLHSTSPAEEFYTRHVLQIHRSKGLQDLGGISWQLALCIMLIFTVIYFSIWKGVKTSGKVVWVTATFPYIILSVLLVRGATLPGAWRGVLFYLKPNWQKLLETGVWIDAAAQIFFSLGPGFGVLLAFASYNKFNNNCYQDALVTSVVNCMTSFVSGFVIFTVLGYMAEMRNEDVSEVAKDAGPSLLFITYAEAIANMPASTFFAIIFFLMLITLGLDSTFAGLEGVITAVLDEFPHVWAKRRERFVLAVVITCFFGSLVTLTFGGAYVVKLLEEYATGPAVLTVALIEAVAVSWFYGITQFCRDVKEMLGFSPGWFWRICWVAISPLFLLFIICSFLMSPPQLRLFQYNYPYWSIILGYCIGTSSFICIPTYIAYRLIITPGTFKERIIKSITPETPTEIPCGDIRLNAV
Voltage-gated inwardly rectifying potassium channel KCNH2, sequence (Q12809 whole entry): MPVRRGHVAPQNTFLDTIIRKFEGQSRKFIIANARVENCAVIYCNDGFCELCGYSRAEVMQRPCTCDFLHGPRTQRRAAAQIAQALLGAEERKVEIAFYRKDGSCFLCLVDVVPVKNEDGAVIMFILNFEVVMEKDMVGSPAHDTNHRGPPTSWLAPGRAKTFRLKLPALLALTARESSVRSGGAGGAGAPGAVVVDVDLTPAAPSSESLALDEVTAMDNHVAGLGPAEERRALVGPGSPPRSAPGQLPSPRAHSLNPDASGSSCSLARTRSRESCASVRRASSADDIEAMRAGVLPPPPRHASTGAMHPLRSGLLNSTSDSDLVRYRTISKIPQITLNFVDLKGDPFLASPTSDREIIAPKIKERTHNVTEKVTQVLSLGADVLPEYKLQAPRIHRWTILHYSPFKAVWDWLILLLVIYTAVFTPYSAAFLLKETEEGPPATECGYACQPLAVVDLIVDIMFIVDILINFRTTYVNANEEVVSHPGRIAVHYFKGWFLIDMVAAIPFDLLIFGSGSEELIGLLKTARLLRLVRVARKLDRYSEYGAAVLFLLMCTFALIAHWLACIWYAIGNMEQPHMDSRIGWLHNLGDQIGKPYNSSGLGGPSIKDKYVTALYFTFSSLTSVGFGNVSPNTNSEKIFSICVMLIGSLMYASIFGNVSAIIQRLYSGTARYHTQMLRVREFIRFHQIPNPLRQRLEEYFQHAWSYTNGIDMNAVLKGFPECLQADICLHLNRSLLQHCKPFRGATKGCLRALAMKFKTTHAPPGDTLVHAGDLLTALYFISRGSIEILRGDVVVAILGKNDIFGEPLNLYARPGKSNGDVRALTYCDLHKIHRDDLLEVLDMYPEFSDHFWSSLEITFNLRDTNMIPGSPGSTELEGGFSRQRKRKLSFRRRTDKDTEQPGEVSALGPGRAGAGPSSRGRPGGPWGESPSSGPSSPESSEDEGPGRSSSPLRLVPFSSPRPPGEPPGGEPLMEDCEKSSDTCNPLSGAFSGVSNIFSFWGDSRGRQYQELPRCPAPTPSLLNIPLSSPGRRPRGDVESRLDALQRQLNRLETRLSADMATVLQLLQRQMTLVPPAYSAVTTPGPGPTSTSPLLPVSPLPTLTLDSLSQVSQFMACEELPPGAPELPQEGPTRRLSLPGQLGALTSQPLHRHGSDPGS
Cytochrome P450 2D6, sequence (P10635 whole entry): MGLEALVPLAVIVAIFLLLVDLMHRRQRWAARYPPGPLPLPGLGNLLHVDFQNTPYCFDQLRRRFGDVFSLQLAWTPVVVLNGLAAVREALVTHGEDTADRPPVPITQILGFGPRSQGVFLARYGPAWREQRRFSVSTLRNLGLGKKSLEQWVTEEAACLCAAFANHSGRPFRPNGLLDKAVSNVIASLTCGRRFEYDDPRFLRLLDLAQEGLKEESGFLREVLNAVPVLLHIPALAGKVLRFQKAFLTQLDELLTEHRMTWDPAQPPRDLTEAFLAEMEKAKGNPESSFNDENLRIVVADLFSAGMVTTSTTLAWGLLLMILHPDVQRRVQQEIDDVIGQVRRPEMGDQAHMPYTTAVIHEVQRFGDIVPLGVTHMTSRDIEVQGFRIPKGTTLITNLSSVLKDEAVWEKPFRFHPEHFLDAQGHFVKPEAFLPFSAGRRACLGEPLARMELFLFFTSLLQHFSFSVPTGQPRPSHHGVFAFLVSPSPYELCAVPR
Sodium-dependent dopamine transporter, sequence (Q01959 whole entry): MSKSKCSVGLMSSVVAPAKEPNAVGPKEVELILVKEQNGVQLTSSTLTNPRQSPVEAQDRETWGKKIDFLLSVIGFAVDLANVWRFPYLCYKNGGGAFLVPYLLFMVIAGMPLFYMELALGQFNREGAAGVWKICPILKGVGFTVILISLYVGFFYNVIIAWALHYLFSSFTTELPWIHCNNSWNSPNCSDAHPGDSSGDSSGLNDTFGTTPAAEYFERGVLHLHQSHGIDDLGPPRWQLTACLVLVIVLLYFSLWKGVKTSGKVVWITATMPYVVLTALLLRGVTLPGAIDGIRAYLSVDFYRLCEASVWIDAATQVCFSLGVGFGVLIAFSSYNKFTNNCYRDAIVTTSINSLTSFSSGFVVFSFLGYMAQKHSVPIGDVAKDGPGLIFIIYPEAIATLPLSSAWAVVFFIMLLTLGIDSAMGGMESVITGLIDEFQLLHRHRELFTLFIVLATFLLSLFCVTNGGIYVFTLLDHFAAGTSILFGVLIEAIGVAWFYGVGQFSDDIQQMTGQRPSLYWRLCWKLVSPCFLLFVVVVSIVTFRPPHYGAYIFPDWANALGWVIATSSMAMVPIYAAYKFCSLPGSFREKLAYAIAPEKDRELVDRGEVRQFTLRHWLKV
Sodium-dependent noradrenaline transporter, sequence (P23975 whole entry): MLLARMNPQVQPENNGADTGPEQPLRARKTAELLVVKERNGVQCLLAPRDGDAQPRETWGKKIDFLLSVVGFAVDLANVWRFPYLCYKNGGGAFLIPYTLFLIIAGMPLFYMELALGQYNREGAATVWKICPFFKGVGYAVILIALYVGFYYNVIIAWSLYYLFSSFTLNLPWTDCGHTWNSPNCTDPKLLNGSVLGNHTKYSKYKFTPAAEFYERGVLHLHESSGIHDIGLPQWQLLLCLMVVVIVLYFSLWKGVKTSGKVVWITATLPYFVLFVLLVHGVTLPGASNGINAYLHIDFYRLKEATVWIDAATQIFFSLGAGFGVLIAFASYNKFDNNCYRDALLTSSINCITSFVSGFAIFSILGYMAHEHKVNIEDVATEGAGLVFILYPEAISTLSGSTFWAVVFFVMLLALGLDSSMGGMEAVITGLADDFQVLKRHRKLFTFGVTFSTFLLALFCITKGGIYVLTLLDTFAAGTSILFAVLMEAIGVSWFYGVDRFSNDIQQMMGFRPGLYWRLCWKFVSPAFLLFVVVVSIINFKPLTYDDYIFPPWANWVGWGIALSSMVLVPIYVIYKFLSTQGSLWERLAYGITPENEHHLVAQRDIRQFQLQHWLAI

Compound | Ki [1] | microsomal CLint [2] | Ki [3] | IC50 (Cytochrome P450 2D6) | Ki [4] | IC50 [11] | further results
Clc1ccc(C2CC=CCNC2)cc1Cl (racemic) | 220 nM | 30 µL/min/mg | 6 nM | 5100 nM | 66 nM | – | –
CN1Cc2c(N)cccc2C(c2ccccc2)C1 (racemic) [NOMIFENSINE] | – | 37 µL/min/mg | – | > 20000 nM | – | > 27000 nM | Cp(f) (Plasma): 60.5%; Kp [5]: 10.1; Activity (Rattus norvegicus [6]): Active; ED50 (Rattus norvegicus [7]): 0.7 mg/kg; Activity (Rattus norvegicus [8]): Dose-dependent effect; ED50 (Rattus norvegicus [9]): 0.05 mg/kg; Activity (Rattus norvegicus [10]): inactive
CN1CC=CC[C@@H](c2ccc(Cl)c(Cl)c2)C1 | 130 nM | 86 µL/min/mg | 13 nM | – | 54 nM | – | –
Clc1ccc([C@@H]2CC=CCNC2)cc1Cl | 420 nM | 50 µL/min/mg | 8 nM | 3100 nM | 24 nM | – | –
CN1CC=CCC(c2cc3ccccc3o2)C1 (stereo unspecified) | 800 nM | 97 µL/min/mg | 60 nM | 6700 nM | 120 nM | 15000 nM | –
Cc1cc(C2CC=CCNC2)ccc1Cl (stereo unspecified) | – | – | 24 nM | – | 170 nM | 26000 nM | –
Clc1ccc(C2CC=CCNC2)cc1 (stereo unspecified) | – | – | 25 nM | – | 250 nM | > 31000 nM | –
C1=CCC(c2ccc3ccccc3c2)CNC1 (stereo unspecified) | 63 nM | 94 µL/min/mg | 10 nM | 6600 nM | 25 nM | – | –
COCCN1CC=CC[C@H](c2ccc(Cl)c(Cl)c2)C1 | 540 nM | 150 µL/min/mg | 9 nM | 3900 nM | 15 nM | 5300 nM | –
Clc1ccc([C@H]2CC=CCNC2)cc1Cl | 220 nM | 33 µL/min/mg | 6 nM | 3900 nM | 17 nM | – | Cp(f) (Plasma): 7.7%; EC50 (Rattus norvegicus [12]): 220 nM; Activity (Rattus norvegicus [13]): inactive; Kp [5]: 4.8; ED50 (Rattus norvegicus [7]): 0.8 mg/kg; EC50 (Rattus norvegicus [14]): 46 nM; Activity (Rattus norvegicus [15]): Active; Activity (Rattus norvegicus [8]): Dose-dependent effect; ED50 (Rattus norvegicus [9]): 0.5 mg/kg; Stability [16]: Stable
Clc1ccc(C2CCCCNC2)cc1Cl (racemic) | 140 nM | 35 µL/min/mg | 11 nM | 2300 nM | 130 nM | 6100 nM | –
OCC[C@]1(c2ccc(Cl)c(Cl)c2)CCCNC1 | 42 nM | < 4 µL/min/mg | 9.3 nM | > 20000 nM | 3.3 nM | > 33000 nM | –
OCCN1CC=CC[C@H](c2ccc(Cl)c(Cl)c2)C1 | 150 nM | 52 µL/min/mg | 37 nM | > 20000 nM | 12 nM | 10000 nM | –
OCC[C@@]1(c2ccc(Cl)c(Cl)c2)CCCNC1 | 250 nM | < 4 µL/min/mg | 140 nM | > 20000 nM | 250 nM | > 33000 nM | –
Cc1cc(C2CC=CCN(C)C2)ccc1Cl (stereo unspecified) | 270 nM | 85 µL/min/mg | 23 nM | 18000 nM | 130 nM | 26000 nM | –
CN1CC=CCC(c2ccc(Cl)c(Cl)c2)C1 (racemic) | 100 nM | 57 µL/min/mg | 5 nM | – | 57 nM | – | –
OCC[C@]1(c2cc3ccccc3o2)CCCNC1 | 230 nM | 22 µL/min/mg | 6 nM | > 20000 nM | 4 nM | – | Cp(f) (Plasma): 75%; Activity (Rattus norvegicus [17]): Active; Kp [5]: 5.8; Activity (Rattus norvegicus [18]): inactive; EC50 (Rattus norvegicus [19]): 33 nM; EC50 (Rattus norvegicus [14]): 5.6 nM; Activity (Rattus norvegicus [8]): inactive; ED50 (Rattus norvegicus [9]): 0.17 mg/kg; ED50 (Rattus norvegicus [20]): 0.8 mg/kg; Stability [16]: Stable
Cc1ccc(C2CC=CCNC2)cc1Cl (stereo unspecified) | 600 nM | 100 µL/min/mg | 49 nM | 5600 nM | 83 nM | > 27000 nM | –
Fc1ccc(C2CC=CCNC2)cc1Cl (stereo unspecified) | 1500 nM | 15 µL/min/mg | 68 nM | 6400 nM | 130 nM | – | –
Clc1cccc(C2CC=CCNC2)c1 (stereo unspecified) | – | – | 240 nM | – | 430 nM | > 33000 nM | –
OCC[C@@]1(c2cc3ccccc3o2)CCCNC1 | – | – | 400 nM | – | 430 nM | – | –
C1=CCC(c2cc3ccccc3o2)CNC1 (stereo unspecified) | 240 nM | 83 µL/min/mg | 23 nM | 7800 nM | 46 nM | 19000 nM | –
CN1CC=CC[C@H](c2ccc(Cl)c(Cl)c2)C1 | 83 nM | 51 µL/min/mg | 3 nM | – | 12 nM | – | –
CN1CCCCC(c2ccc(Cl)c(Cl)c2)C1 (racemic) | 260 nM | – | 8 nM | – | 74 nM | 10000 nM | –
